The values that follow come from ChEMBL document CHEMBL1828562, “Aryl H-phosphonates 17: (N-aryl)phosphoramidates of pyrimidine nucleoside analogues and their synthesis, selected properties, and anti-HIV activity” (J Med Chem, 2011).

Activity calls are given as the source filed them.

Data set [1] can be described thus: Dissociation constant, pKa of the compound in aqueous solution. The class given is physicochemical.
A short description of data set [2]: Cytotoxicity against human CEM-T4 cells assessed as cell viability at 50 uM after 7 days by MTT assay. Type of data set: cell-based. Conditions: cem-t4, 168 h. An outline of the steps: (§1)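 CEM-T4 cells cultured at 37 °C, 5% CO2 in RPMI/10% FCS containing compound, with neat medium as control. After 7 days, MTT (5 mg/mL solution) added for 3 h at 37 °C. Cells centrifuged, supernatant removed, formazan dissolved in DMSO and read at 560 nm. CC50 and CC90 determined on mock-infected cells.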
(Tetrazolium assays rely on reduction of a dye to a coloured formazan, in cell work by metabolically active cells.)

Data set [3] in a line: Selectivity index, ratio of CC50 for human CEM-T4 cells to EC50 for HIV1 infected human CEM-T4 cells. Type of data set: toxicity, cell-based. Conditions: read-out: Ratio CC50/EC50. The procedure, abridged: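 Selectivity index calculated as CC50/EC50, both measured in CEM-T4 cells, and rounded.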
Data set [4] deals with Human immunodeficiency virus 1. Nature of the data set: Antiviral activity against HIV1 infected in human CEM/TK- cells assessed as inhibition of virus-induced cytopathogenicity. The class given is functional, organism-based. A general note: Damage to the host cells serves as the signal in cytopathic effect assays.
Data set [5] in a line: Chemical stability of the compound in RPMI cell culture media assessed as half life at 2 mM. The class given is physicochemical. The procedure, abridged: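 Compound at 2 mM incubated in RPMI/FBS 9:1 (v/v) at 37 °C. Decomposition followed by HPLC on a C18 column. Half-life calculated from the degradation course.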
For data set [6], the system named is Human immunodeficiency virus 1. Nature of the data set: Antiviral activity against HIV1 infected in human CEM-T4 cells assessed as reduction in viral protein p24 production preincubated for 24 hrs measured after 8 days by MTT assay. Type of data set: functional, organism-based. The following applies: Human immunodeficiency virus 1, CEM-T4. An outline of the steps:
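CEM-T4 cells, 20000 per well in 200 μL, preincubated 24 h at 37 °C, 5% CO2 in RPMI/10% FCS containing compound at 0,001–20 μM. Cells then inoculated with a known amount of HIV. Viral p24 read after 8 days by the MTT method. Triplicate cultures per concentration.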

Data set [7] has as its system Human immunodeficiency virus 1. Nature of the data set: Antiviral activity against HIV1 infected in human CEM/TK+ cells assessed as inhibition of virus-induced cytopathogenicity. The class given is functional, organism-based.
The nature of data set [8]: Cytotoxicity against human CEM-T4 cells assessed as cell viability at 200 uM after 7 days by MTT assay. Type of data set: cell-based. Conditions: cem-t4, 168 h. The procedure, abridged:
as §1

The target of data set [9] is Human immunodeficiency virus type 1 reverse transcriptase (Human immunodeficiency virus 1) (UniProt Q72547). In words: Inhibition of HIV1 recombinant reverse transcriptase at <= 3 uM preincubated for 5 mins measured after 1 hr by electrophoresis analysis. The procedure, abridged:
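Recombinant HIV-1 RT preincubated 5 min at 45 °C with compound in 50 mM Tris-HCl pH 8.3, 75 mM KCl, 3 mM MgCl2, 10 mM DTT. Started with dNTPs (50 μM final) and run 60 min at 45 °C. Products resolved on 12% denaturing PAGE and imaged by autoradiography. Fully extended product quantified.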

Data set [10] can be described thus: Chemical stability of the compound in RPMI cell culture media assessed as compound decomposition by HPLC analysis in presence of human MT4 cells. Type of data set: ADME, cell-based. The procedure, abridged: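 Compound incubated at 37 °C in RPMI cell culture medium in the presence of MT-4 cells. Degradation rate and decomposition products followed by HPLC on a C18 column.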

Data set [11] in a line: Cytotoxicity against human CEM-T4 cells assessed as cell viability after 7 days by MTT assay. Type of data set: cell-based. The procedure, abridged:
as §1

Data set [12] in a line: Cytotoxicity against human CEM-T4 cells assessed as cell viability at 30 uM after 7 days by MTT assay. Type of data set: cell-based. The following applies: cem-t4, 168 h. An outline of the steps: as §1

Regarding `O=c1ccn([C@H]2CC[C@@H](COP(=O)(O)Nc3ccncc3)O2)c(=O)[nH]1`, the pKa (commonly the negative logarithm of the acid dissociation constant) in data set [1] is less than 8. For the same molecule, in data set [2], the Activity result was “Non-toxic”. Further, in data set [3], the selectivity ratio is more than 250. In data set [4], the inhibition result is “inactive”. For the same molecule, the half-life (in general, the time needed for the level to fall by half in the phase considered) at 2000 µM in data set [5] is 32.1 h. In addition, in [6], the EC50 (usually the concentration that produces a half-maximal response) came to 0.2 µM and the EC90 (as a rule, the concentration needed for an effect of 90%) was 1.35 µM.

As for `Cc1cn([C@H]2C[C@H](N=[N+]=[N-])[C@@H](COP(=O)(O)Nc3cccnc3)O2)c(=O)[nH]c1=O`, in [7], the inhibition entry was “Active”. The Activity result in [8] is on record as “Non-toxic”. Also, the inhibition entry in data set [9] and in data set [4] was “inactive” each time. The selectivity ratio in data set [3] is more than 87000. Besides, in data set [10], the Stability result is on record as “Stable”. In addition, the half-life at 2000 µM in data set [5] is 73.3 h. Besides, the EC50 in data set [6] stood at 0.0023 µM. In addition, the EC90 in data set [6] was 0.009 µM.

Regarding `Cc1cn([C@H]2C[C@H](N=[N+]=[N-])[C@@H](CO)O2)c(=O)[nH]c1=O` [ZIDOVUDINE], the selectivity ratio in data set [3] was more than 100000. Further, in data set [6], the EC50 was less than 0.002 µM and the EC90 is 0.005 µM. In addition, in [11], the CC50 – broadly, the concentration at which the toxic effect on the cells reaches its halfway point – at 168 h is more than 200 µM and the CC90 at 168 h was more than 200 µM.

As for `O=c1ccn([C@H]2CC[C@@H](COP(=O)(O)Nc3ccccc3)O2)c(=O)[nH]1`, in data set [4], the inhibition entry was “inactive”.

For the molecule `Nc1ccc(Cl)cc1` [4-CHLOROANILINE], the pKa in [1] was 3.99.

Regarding `Cc1cn([C@H]2C[C@H](N=[N+]=[N-])[C@@H](COP(=O)(O)O)O2)c(=O)[nH]c1=O` [AZIDOTHYMIDINE MONOPHOSPHATE], the selectivity ratio in data set [3] came to 10000. Moreover, in [5], the half-life at 2000 µM was 3.6 h. Moreover, in data set [6], the EC50 is 0.01 µM. Also, the half-maximal cytotoxic concentration (CC50) at 168 h in data set [11] came to 100 µM.

For the molecule `O=c1ccn([C@H]2CC[C@@H](COP(=O)(O)Nc3cccnc3)O2)c(=O)[nH]1`, in [12], the Activity result is listed as “Non-toxic”. In addition, in data set [3], the selectivity ratio was less than 3. Besides, the inhibition result in data set [4] was “inactive”. Besides, the half-life at 2000 µM in data set [5] was 27.9 h. Moreover, in data set [6], the EC50 is more than 10 µM and the EC90 was more than 10 µM.

As for `Nc1cccnc1`, the pKa in [1] worked out at 6.03. The Activity entry in [8] is recorded as “Non-toxic”. Further, the selectivity ratio in [3] is less than 10. For the same molecule, in data set [6], the EC50 was more than 20 µM and the EC90 was more than 20 µM.

`Nc1ccncc1` [DALFAMPRIDINE] had a pKa in [1] of 9.13. Moreover, the Activity result in [8] is “Non-toxic”. For the same molecule, the selectivity ratio in data set [3] was less than 10. Further, in data set [6], the EC50 was more than 20 µM and the 90% effect concentration (EC90) is more than 20 µM.

As for `COc1ccc(N)cc1`, the pKa in [1] was 4.58.

For `Nc1ccccn1` [2-AMINOPYRIDINE], the Activity result in data set [8] is recorded as “Non-toxic”. Further, the selectivity ratio in data set [3] is less than 10. In data set [6], the EC50 is more than 20 µM and the 90% effect concentration (EC90) was more than 20 µM.

Regarding `CCN(CC)CC.Cc1cn([C@H]2C[C@H](N=[N+]=[N-])[C@@H](COP(=O)(O)Nc3ccc(Cl)cc3)O2)c(=O)[nH]c1=O`, in [3], the selectivity ratio came out at 14500. Also, the inhibition entry in data set [4] was “inactive”. The half-life at 2000 µM in data set [5] is more than 120 h. Also, in data set [6], the 50% effective concentration (EC50) was 0.02 µM and the EC90 is 0.1 µM. In data set [11], the CC50 at 168 h is 290 µM and the CC90 at 168 h worked out at 360 µM.

`CCN(CC)CC.Cc1cn([C@H]2C[C@H](N=[N+]=[N-])[C@@H](COP(=O)(O)Nc3ccccc3)O2)c(=O)[nH]c1=O`: the selectivity ratio in data set [3] was more than 300. Besides, the inhibition result in data set [4] was “inactive”. The half-life at 2000 µM in data set [5] is more than 120 h. Also, in data set [6], the EC50 amounted to 0.6 µM and the EC90 is more than 10 µM. In addition, in data set [11], the CC50 at 168 h is more than 200 µM and the CC90 at 168 h was more than 200 µM.

In the case of `Cc1cn([C@H]2C[C@H](N=[N+]=[N-])[C@@H](COP(=O)(O)Nc3ccncc3)O2)c(=O)[nH]c1=O`, the pKa in data set [1] is less than 8. Moreover, the inhibition result in [7] is “Active”. The Activity result in data set [8] is reported as “Non-toxic”. The inhibition result in data set [9] is “inactive”. Also, in data set [3], the selectivity ratio is more than 182000. The Stability entry in [10] is “Stable”. In addition, in data set [4], the inhibition result is “inactive”. The half-life at 2000 µM in [5] was more than 120 h. Moreover, in [6], the EC50 stood at 0.0011 µM and the EC90 stood at 0.006 µM.
